Calls of active or inactive are those of the source. The calls are words filed in the database; no cut-off is given here. Non-standard residues stand in square brackets, D forms with d. Residues, ends and D or L forms follow the SMILES beside them. *: point of attachment. Phe(4-guanidino) = N=C(N)Nc1ccc(C[C@H](N)C(=O)O)cc1; Phe(4-CN) = N#Cc1ccc(C[C@H](N)C(=O)O)cc1; Hydrocinnamoyl = O=C(CCc1ccccc1)*; 4Pal = N[C@@H](Cc1ccncc1)C(=O)O; Phg = N[C@H](C(=O)O)c1ccccc1; Bz = O=C(c1ccccc1)*
Columns and labels:
[1] = Permeability of the compound at 200 uM incubated for 5 hrs by PAMPA; type: physicochemical
In short: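 PAMPA in PBS: donor wells held 200 μM compound (triplicate) against PBS acceptor, 5 h at room temperature. Donor and acceptor concentrations were quantified by RP-18 HPLC-UV against calibration curves (10–200 μM). Pe and membrane retention were calculated by a literature method. Amiloride, caffeine, famotidine, furosemide and phenytoin served as references.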

Trypsin [2] = molecular target: T1, Trypsin (Homo sapiens, UniProt P07477+P07478+P35030); assay: Inhibition of trypsin (unknown origin) at 50 uM preincubated with protein for 15 mins followed by boc-Val-Pro-Arg-AMC substrate addition measured by continuous fluorometric analysis; type: protein assay
In short: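 Trypsin (1 nM) was preincubated 15 min with inhibitor (50 μM final) in 50 mM Tris-HCl pH 7.5, 150 mM NaCl, 0.05% Tween 20. boc-Val-Pro-Arg-AMC (50 μM final) was added. Continuous fluorescence at ex 355/em 460 nm; rate compared with an uninhibited control. Triplicate.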

[3] = molecular target: Genome polyprotein (West Nile virus) (UniProt P06935); assay: Inhibition of West Nile virus NS2B-NS3 protease at 50 uM preincubated with protein for 15 mins followed by Abz-Gly-Leu-Lys-Arg-Gly-Gly-3-(NO2)-Tyr substrate addition measured by continuous fluorometric analysis
Sequence of Genome polyprotein (West Nile virus) (P06935 whole entry): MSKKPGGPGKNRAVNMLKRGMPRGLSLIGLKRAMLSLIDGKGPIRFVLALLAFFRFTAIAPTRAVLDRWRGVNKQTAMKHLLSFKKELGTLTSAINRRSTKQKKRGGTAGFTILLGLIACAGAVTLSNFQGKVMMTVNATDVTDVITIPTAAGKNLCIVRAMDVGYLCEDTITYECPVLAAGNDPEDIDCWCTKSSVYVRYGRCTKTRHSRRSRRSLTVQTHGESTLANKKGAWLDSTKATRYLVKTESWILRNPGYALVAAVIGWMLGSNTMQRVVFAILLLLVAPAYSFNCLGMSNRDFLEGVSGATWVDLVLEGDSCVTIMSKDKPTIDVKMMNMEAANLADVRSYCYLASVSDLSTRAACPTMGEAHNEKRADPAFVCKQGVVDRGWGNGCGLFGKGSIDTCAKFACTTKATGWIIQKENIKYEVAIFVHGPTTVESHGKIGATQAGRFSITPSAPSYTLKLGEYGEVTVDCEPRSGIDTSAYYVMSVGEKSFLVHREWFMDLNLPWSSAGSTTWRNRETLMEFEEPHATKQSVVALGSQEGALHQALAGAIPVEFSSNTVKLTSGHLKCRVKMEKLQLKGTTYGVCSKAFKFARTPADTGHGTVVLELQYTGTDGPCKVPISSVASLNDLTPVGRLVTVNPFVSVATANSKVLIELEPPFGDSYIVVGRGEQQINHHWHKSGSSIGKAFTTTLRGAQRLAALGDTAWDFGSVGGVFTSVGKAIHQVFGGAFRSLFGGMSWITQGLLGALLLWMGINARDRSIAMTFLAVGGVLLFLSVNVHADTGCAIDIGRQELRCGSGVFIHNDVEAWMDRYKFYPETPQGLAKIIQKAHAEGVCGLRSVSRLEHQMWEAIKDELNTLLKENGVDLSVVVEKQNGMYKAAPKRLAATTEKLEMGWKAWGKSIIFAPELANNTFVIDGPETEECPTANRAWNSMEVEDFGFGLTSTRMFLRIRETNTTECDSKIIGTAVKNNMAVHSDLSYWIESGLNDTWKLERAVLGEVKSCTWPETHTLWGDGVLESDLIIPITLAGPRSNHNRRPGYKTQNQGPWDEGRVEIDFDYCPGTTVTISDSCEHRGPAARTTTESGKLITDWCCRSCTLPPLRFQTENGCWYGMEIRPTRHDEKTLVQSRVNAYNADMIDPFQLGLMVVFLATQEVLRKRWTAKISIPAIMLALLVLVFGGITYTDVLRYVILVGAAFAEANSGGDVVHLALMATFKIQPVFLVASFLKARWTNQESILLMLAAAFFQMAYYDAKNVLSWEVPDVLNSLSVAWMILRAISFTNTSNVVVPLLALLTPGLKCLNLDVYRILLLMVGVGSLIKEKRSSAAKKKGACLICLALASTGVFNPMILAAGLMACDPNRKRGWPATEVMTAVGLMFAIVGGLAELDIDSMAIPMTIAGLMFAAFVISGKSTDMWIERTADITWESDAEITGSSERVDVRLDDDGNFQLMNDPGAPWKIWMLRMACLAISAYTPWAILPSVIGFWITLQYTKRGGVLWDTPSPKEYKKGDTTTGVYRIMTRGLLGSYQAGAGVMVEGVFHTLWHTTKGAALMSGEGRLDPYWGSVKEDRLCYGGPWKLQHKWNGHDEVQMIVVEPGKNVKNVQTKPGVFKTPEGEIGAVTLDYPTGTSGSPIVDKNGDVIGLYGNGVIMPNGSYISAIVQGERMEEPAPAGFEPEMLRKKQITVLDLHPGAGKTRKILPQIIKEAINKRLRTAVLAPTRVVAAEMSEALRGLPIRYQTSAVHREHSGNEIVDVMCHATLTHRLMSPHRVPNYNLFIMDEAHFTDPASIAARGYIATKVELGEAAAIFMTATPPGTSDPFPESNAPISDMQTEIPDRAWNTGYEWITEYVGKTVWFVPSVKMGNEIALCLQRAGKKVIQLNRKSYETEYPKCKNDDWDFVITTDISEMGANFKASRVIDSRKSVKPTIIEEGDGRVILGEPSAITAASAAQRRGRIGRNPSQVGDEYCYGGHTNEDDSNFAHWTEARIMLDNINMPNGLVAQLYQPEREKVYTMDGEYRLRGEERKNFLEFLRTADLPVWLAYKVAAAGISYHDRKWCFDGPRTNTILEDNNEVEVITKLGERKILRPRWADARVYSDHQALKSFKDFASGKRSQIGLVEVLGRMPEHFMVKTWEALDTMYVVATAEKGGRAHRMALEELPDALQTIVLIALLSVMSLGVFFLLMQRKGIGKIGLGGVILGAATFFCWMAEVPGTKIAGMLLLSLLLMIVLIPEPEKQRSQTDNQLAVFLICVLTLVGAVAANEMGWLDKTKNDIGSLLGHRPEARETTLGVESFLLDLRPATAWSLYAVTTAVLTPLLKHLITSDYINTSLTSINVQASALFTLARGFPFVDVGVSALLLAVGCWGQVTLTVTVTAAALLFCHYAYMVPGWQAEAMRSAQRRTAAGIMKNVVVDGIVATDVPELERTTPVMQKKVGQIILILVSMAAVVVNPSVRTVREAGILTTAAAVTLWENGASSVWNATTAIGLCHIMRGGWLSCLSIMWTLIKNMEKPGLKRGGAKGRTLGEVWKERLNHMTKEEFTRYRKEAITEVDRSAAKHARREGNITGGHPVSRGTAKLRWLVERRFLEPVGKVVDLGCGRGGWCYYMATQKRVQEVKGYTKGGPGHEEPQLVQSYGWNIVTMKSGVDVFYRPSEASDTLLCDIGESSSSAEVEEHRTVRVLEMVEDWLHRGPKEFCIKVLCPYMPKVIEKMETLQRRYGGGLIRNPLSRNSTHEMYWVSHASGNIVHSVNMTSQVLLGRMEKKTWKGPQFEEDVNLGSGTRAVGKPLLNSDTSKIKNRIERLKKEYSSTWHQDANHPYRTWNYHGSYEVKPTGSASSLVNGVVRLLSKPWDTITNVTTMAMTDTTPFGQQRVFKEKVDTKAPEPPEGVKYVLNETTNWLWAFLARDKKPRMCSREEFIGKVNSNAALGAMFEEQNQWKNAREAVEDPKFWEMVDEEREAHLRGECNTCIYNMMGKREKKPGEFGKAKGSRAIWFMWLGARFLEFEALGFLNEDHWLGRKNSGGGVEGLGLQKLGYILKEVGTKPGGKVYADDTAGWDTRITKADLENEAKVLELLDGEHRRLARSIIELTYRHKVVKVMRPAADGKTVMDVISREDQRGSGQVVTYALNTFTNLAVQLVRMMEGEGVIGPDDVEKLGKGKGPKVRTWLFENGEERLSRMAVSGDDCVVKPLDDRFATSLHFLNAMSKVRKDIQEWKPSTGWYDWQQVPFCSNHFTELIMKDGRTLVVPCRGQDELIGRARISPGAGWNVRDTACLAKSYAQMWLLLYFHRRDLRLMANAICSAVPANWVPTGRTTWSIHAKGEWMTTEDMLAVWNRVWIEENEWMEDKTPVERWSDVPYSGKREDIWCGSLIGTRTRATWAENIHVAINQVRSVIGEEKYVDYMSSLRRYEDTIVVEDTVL
In short: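 WNV NS2B-NS3pro (150 nM) was preincubated 15 min with inhibitor (50 μM final) in 50 mM Tris-HCl pH 9.0, 10% ethylene glycol, 0.0016% Brij 58. Abz-Gly-Leu-Lys-Arg-Gly-Gly-3-(NO2)-Tyr (50 μM; Km 212 μM) started the reaction. Continuous read at ex 320/em 405 nm for 15 min against an uninhibited control. Triplicate.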

[4] = Inhibition of Dengue virus (serotype 2) NS2B-NS3 protease preincubated with protein for 15 mins followed by Abz-Nle-Lys-Arg-Arg-Ser-3-(NO2)Tyr substrate addition measured by continuous fluorometric analysis; design: species or system dengue virus type 2
In short: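 DENV2 protease (100 nM) in Tris-HCl pH 9.0/ethylene glycol/Brij 58 buffer, preincubated 15 min with inhibitor, then 50 μM FRET substrate added. Read at ex 320/em 405 nm over 15 min. Done for compounds with ≥70% inhibition, using series of 0–2.5, 0–6 or 0–30 μM, in triplicate, with nonlinear fitting. Ki came from substrate at 50–200 μM via Cheng–Prusoff.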

dengue virus type 2 [5] = assay: Inhibition of Dengue virus (serotype 2) NS2B-NS3 protease at 50 uM preincubated with protein for 15 mins followed by Abz-Nle-Lys-Arg-Arg-Ser-3-(NO2)Tyr substrate addition measured by continuous fluorometric analysis
In short: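 Continuous FRET assay in 50 mM Tris-HCl pH 9.0, 10% ethylene glycol, 0.0016% Brij 58. DENV2 protease (100 nM) was preincubated 15 min with inhibitor (50 μM final), then Abz-Nle-Lys-Arg-Arg-Ser-3-(NO2)Tyr (50 μM final; Km 105 μM) was added. Read at ex 320/em 405 nm as slope over 15 min, relative to an uninhibited control. Triplicate.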

Prothrombin = Prothrombin (Homo sapiens, UniProt P00734); assay: Inhibition of human thrombin at 25 uM preincubated with protein for 15 mins followed by boc-Val-Pro-Arg-AMC substrate addition measured after 10 mins by continuous fluorometric analysis
[6] = Cytotoxicity against human HuH7 cells at 50 uM incubated for 48 hrs measured by Cell-Titer Glo Luminescent viability Assay; type: cell-based; details: huh-7, 48 h
dengue virus type 2 [7] = assay: Antiviral activity against wild type Dengue virus (serotype 2) infected in human Huh-7 cells assessed as inhibition of viral replication at 50 uM incubated for 48 hrs measured by Cell-Titer Glo Luminescent viability assay; type: functional; details: Huh-7, 48 h
[8] = Half life in Sprague-Dawley rat liver microsomes at 100 uM incubated for 30 mins by HPLC analysis; type: ADME
In short: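 Pooled male Sprague-Dawley rat liver microsomes (0.2 mg/mL protein) with NADPH (5 mM) in DPBS, preincubated 15 min at 37 °C. Compound (100 μM) was then incubated 30 min at 37 °C. Aliquots at 0, 2, 5, 10, 20 and 30 min were quenched with acetonitrile, iced, and centrifuged. Parent remaining was measured by RP-HPLC-UV peak area versus reference. Testosterone served as activity control.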

Trypsin [9] = molecular target: T1, Trypsin; assay: Inhibition of trypsin (unknown origin) preincubated with protein for 15 mins followed by boc-Val-Pro-Arg-AMC substrate addition measured by continuous fluorometric analysis; type: protein assay

Compound | permeability [1] | inhibition (Trypsin [2]) | inhibition [3] | IC50 [4] | inhibition (dengue virus type 2 [5]) | inhibition (Prothrombin) | Activity [6] | inhibition at 50 µM (dengue virus type 2 [7]) | half-life at 100 µM [8] | IC50 (Trypsin [9]) | Ki [4]
NCCCC[C@H](NC(=O)[C@H](Cc1cccc(CN)c1)NC(=O)c1ccccc1)C(=O)N[C@H](C(N)=O)c1ccccc1 | impermeable | 11.2% | 68.6% | 11.8 µM | 82.4% | 5.6% |  |  |  |  | 
N#Cc1ccc(C[C@H](NC(=O)c2ccccc2)C(=O)N[C@@H](CCCCN)C(=O)N[C@H](C(N)=O)c2ccccc2)cc1 (Bz-[Phe(4-CN)]-Lys-[Phg]-NH2) |  | 0.7% | 4.7% |  | 22% | 7.5% |  |  |  |  | 
NCCCC[C@H](NC(=O)[C@H](Cc1ccncc1)NC(=O)c1ccccc1)C(=O)N[C@H](C(N)=O)c1ccccc1 (Bz-[4Pal]-Lys-[Phg]-NH2) |  | 0% | 0% |  | 12% | 3.8% |  |  |  |  | 
N=C(N)Nc1ccc(C[C@H](NC(=O)CCc2ccccc2)C(=O)N[C@@H](CCCCN)C(=O)N[C@H](C(N)=O)c2ccccc2)cc1 (Hydrocinnamoyl-[Phe(4-guanidino)]-Lys-[Phg]-NH2) | impermeable | 23.6% | 44.3% | 0.89 µM | 101% | 6.4% | Non-toxic | 8.8% | 18 min |  | 
N=C(N)c1cccc(C[C@H](NC(=O)c2ccccc2)C(=O)N[C@@H](CCCCN)C(=O)N[C@H](C(N)=O)c2ccccc2)c1 | impermeable | 37% | 39.5% | 3.07 µM | 94% | 71.1% |  |  |  |  | 
N=C(N)Nc1cccc([C@H](NC(=O)c2ccccc2)C(=O)N[C@@H](CCCCN)C(=O)N[C@H](C(N)=O)c2ccccc2)c1 | impermeable | 90.8% | 89.4% | 3.09 µM | 98.8% | 41.7% |  |  |  | 7.1 µM | 
N=C(N)c1ccc([C@H](NC(=O)c2ccccc2)C(=O)N[C@@H](CCCCN)C(=O)N[C@H](C(N)=O)c2ccccc2)cc1 |  | 19.2% | 59.5% |  | 24.8% | 5.5% |  |  |  |  | 
NCCCC[C@H](NC(=O)[C@H](Cc1cccc(N)c1)NC(=O)c1ccccc1)C(=O)N[C@H](C(N)=O)c1ccccc1 |  | 4.7% | 23.7% |  | 28.9% | inactive |  |  |  |  | 
N=C(N)NCCC[C@H](NC(=O)c1ccc(C(F)(F)F)cc1)C(=O)N[C@@H](CCCCN)C(=O)N[C@H](C(N)=O)c1ccccc1 |  | 11.5% | 85.3% | 1.02 µM | 98.7% | 7.7% |  |  |  |  | 
N=C(N)Nc1ccc(C[C@H](NC(=O)c2ccc(C(F)(F)F)cc2)C(=O)N[C@@H](CCCCN)C(=O)N[C@H](C(N)=O)c2ccccc2)cc1 | impermeable | 12.8% | 42.2% | 0.69 µM | 100% | inactive |  |  |  |  | 
N=C(N)c1ccc(C[C@H](NC(=O)c2ccc(C(F)(F)F)cc2)C(=O)N[C@@H](CCCCN)C(=O)N[C@H](C(N)=O)c2ccccc2)cc1 | impermeable | 43.4% | 69.9% | 0.21 µM | 99.8% | 50.3% | Non-toxic | 38.2% |  |  | 0.139 µM

Source: ChEMBL document CHEMBL3627637, “Phenylalanine and Phenylglycine Analogues as Arginine Mimetics in Dengue Protease Inhibitors” (J Med Chem, 2015)
